Assay results taken from ChEMBL document CHEMBL3600335 (Bioorg Med Chem Lett, 2015).
In brackets after ≈: the same amount, converted by molar mass. Activity calls are given as the source filed them. The rule behind the calls is not given here.

Experiments:
[1] = Cytotoxicity against African green monkey RC-37 cells assessed as cell viability after 3 days by neutral red uptake assay; assay type: cell-based; details: chlorocebus aethiops
[2] = system: Human alphaherpesvirus 1; assay: Antiviral activity against HSV-1 KOS infected in African green monkey RC-37 cells assessed as inhibition of viral replication incubated with virus for 1 hr followed by viral adsorbtion to cells for 1 hr measured after 3 days by plaque reduction assay; assay type: functional, organism-based; details: Human alphaherpesvirus 1, KOS
[3] = Solubility of the compound in water at room temperature; assay type: physicochemical
[4] = Selectivity index, ratio of CC50 for African green monkey RC-37 cells to IC50 for HSV-1 KOS; assay type: functional
[5] = molecular target: T1, Albumin (Homo sapiens, UniProt P02768); assay: Binding affinity to human serum albumin with excitation at 285 nm after 30 mins by fluorescence spectrophotometric analysis; assay type: ADME
T1 sequence (P02768 whole entry): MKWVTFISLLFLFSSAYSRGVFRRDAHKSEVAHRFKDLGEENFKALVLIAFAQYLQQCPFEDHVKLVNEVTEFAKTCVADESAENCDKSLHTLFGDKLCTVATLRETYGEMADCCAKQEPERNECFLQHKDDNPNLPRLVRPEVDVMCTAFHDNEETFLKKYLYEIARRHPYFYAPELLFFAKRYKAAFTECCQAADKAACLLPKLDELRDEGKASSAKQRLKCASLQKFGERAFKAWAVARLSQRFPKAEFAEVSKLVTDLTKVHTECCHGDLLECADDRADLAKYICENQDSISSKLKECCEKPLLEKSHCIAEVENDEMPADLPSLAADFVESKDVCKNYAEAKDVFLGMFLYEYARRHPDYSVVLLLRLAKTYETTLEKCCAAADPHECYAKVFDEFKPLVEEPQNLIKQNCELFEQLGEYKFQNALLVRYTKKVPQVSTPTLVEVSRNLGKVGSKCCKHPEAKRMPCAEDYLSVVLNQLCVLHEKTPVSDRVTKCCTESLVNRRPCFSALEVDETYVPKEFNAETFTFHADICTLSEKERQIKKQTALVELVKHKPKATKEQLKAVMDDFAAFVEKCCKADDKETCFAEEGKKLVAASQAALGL

[6] = molecular target: T1, Albumin; assay: Binding affinity to human serum albumin with excitation at 295 nm after 30 mins by fluorescence spectrophotometric analysis; assay type: ADME
[7] = Selectivity index, ratio of CC50 for African green monkey Vero cells to IC50 for HSV-2 186; assay type: functional
[8] = molecular target: T1, Albumin; assay: Binding affinity to human serum albumin with excitation at 285 nm assessed as association constant by fluorescence emission spectroscopic analysis; assay type: ADME; details: isolated protein, 0.285 µM
[9] = system: Human alphaherpesvirus 2; assay: Antiviral activity against HSV-2 186 infected in African green monkey Vero cells assessed as inhibition of viral yield after 48 hrs by crystal violet staining; assay type: functional, cell-based, strain 186
In short: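 Viral replication yield reduction assay against HSV-2 strain 186 over a range of drug concentrations. Viral titer was averaged from quadruplicate samples at each concentration, and IC50 was calculated from the titers. Compounds were tested in two separate experiments.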

[10] = molecular target: T1, Albumin; assay: Binding affinity to human serum albumin with excitation at 285 nm by fluorescence emission spectroscopic analysis; assay type: ADME
In short: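 Human serum albumin was titrated by fluorescence with the compound, using excitation at 285 nm. Kd was calculated from the titration spectra.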

[11] = molecular target: Human immunodeficiency virus type 1 reverse transcriptase (Human immunodeficiency virus 1) (UniProt Q72547); assay: Inhibition of HIV-1 reverse transcriptase at 37.5 to 150 ug/ml by Roche colorimetric assay
[12] = molecular target: Human immunodeficiency virus type 1 reverse transcriptase (Human immunodeficiency virus 1) (UniProt Q72547); assay: Inhibition of HIV-1 reverse transcriptase in human Jurkat cells assessed as ratio MTT activity to reverse transcriptase activity with compound/reverse transcriptase activity with DMSO at 5 ug/ml after 72 hrs; assay type: cell-based
In short: (§1)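 Jurkat cells infected with HIV-1 in the presence of compound, with DMSO as solvent control. Viability was read by MTT assay and HIV replication by reverse transcriptase activity assay. The value is the ratio MTT activity/(RT activity with compound/RT activity in DMSO).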

[13] = molecular target: Human immunodeficiency virus type 1 reverse transcriptase (Human immunodeficiency virus 1) (UniProt Q72547); assay: Inhibition of HIV-1 reverse transcriptase in human Jurkat cells assessed as ratio MTT activity to reverse transcriptase activity with compound/reverse transcriptase activity with DMSO at 1 ug/ml after 72 hrs; assay type: cell-based; in short: as §1
[14] = system: Human alphaherpesvirus 1; assay: Antiviral activity against HSV-1 15577 infected in African green monkey Vero cells assessed as reduction of virus-induced cytopathic effect after 4 to 6 days by light microscopic analysis; assay type: functional, organism-based; details: Human alphaherpesvirus 1, 15577, Vero
[15] = Cytotoxicity against African green monkey Vero cells assessed as cell viability after 48 hrs by Alamar Blue assay; assay type: cell-based; details: chlorocebus sabaeus
[16] = Selectivity index, ratio of CC50 for African green monkey Vero cells to IC50 for HSV-1 F; assay type: functional
[17] = Selectivity index, ratio of CC50 for African green monkey Vero cells to IC50 for HSV-2 G; assay type: functional
[18] = Cytotoxicity against African green monkey Vero cells after 2 days by neutral red uptake assay; assay type: cell-based; details: chlorocebus sabaeus
[19] = system: Human alphaherpesvirus 2; assay: Antiviral activity against HSV-2 G infected in African green monkey Vero cells after 2 days by plaque reduction assay; assay type: functional, organism-based; details: Human alphaherpesvirus 2, strain G, 48 h
[20] = system: Human alphaherpesvirus 1; assay: Antiviral activity against HSV-1 F infected in African green monkey Vero cells after 2 days by plaque reduction assay; assay type: functional, organism-based; details: Human alphaherpesvirus 1, strain F, 48 h
[21] = Selectivity index, ratio of CC50 for African green monkey Vero cells to IC50 for HSV-1 15578; assay type: functional
[22] = system: Human alphaherpesvirus 1; assay: Antiviral activity against HSV-1 15578 infected in African green monkey Vero cells assessed as reduction of virus-induced cytopathic effect after 4 to 6 days by light microscopic analysis; assay type: functional, organism-based; details: Human alphaherpesvirus 1, 15578, Vero
[23] = Cytotoxicity against African green monkey Vero cells assessed as cell viability after 3 days by MTT assay; assay type: cell-based; details: chlorocebus sabaeus
[24] = system: Human alphaherpesvirus 1; assay: Antiviral activity against HSV-1 7401H infected in African green monkey Vero cells after 2 to 3 days by plaque reduction assay; details: Human alphaherpesvirus 1, 7401H
[25] = Cytotoxicity against African green monkey Vero cells assessed as cell viability after 2 days by trypan blue exclusion assay; assay type: cell-based; details: chlorocebus sabaeus
[26] = Selectivity index, ratio of CC50 for African green monkey Vero cells to IC50 for HSV-1 7401H; assay type: functional
[27] = Human alphaherpesvirus 2, strain 186, Vero, 48 h

C=C(C)[C@@H]1CC[C@]2(C(=O)O)CC[C@]3(C)[C@H](CC[C@@H]4[C@@]5(C)CC[C@H](O)C(C)(C)[C@@H]5CC[C@]43C)[C@@H]12 [BETULINIC ACID]
CC50 at 72 h [1]: 10.9 µM | IC50 [2]: 0.7 µM | solubility [3]: 0.02 µg/mL (≈ 0.0438 µM) | Ratio CC50/IC50 [4]: 15.6 | Kd [5]: 4.5 µM | Kd [6]: 1.3 µM | Ratio CC50/IC50 [7]: >62.5 | Ka [8]: 1.685 ×10⁶ /M | IC50 [9, 27]: 1.6 µM | Kd [10]: 0.593 µM

C=C(C)[C@@H]1CC[C@]2(C(=O)O)CC[C@]3(C)[C@H](CC[C@@H]4[C@@]5(C)CC[C@H](O)C(C)(C)[C@@H]5CC[C@]43C)[C@@H]12
inhibition [11]: inactive | Ratio [12]: 0.649 | Ratio [13]: 0.158

C=C(C)[C@@H]1CC[C@]2(C(=O)O)CC[C@]3(C)[C@H](CC[C@@H]4[C@@]5(C)CC[C@@H](O)[C@@](C)(C(=O)O)[C@@H]5CC[C@]43C)[C@@H]12
IC50 [14]: 64.4 µM

C=C(C)[C@@H]1CC[C@]2(C(=O)[O-])CC[C@]3(C)[C@H](CC[C@@H]4[C@@]5(C)CC[C@H](O)C(C)(C)[C@@H]5CC[C@]43C)[C@@H]12.C[N+](C)(C)CCO
Kd [5]: 3.9 µM | CC50 at 48 h [15]: > 100 µM | Kd [6]: 4 µM | Ratio CC50/IC50 [7]: >111.1 | IC50 ([9]; vero): 0.9 µM

C=C(C)[C@@H]1CC[C@]2(CO)CC[C@]3(C)[C@H](CC[C@@H]4[C@@]5(C)CC[C@H](O)C(C)(C)[C@@H]5CC[C@]43C)[C@@H]12 [BETULIN]
CC50 at 72 h [1]: 49.7 µM | Ratio CC50/IC50 [16]: 183 | Ratio CC50/IC50 [17]: 17.6 | IC50 [2]: 0.7 µM | Ratio CC50/IC50 [4]: 71 | CC50 at 48 h [18]: 165 µM | IC50 [19]: 9.4 µM | IC50 [20]: 0.9 µM

C=C(C)[C@@H]1CC[C@]2(C(=O)N[C@H](C)C(=O)[O-])CC[C@]3(C)[C@H](CC[C@@H]4[C@@]5(C)CC[C@H](O)C(C)(C)[C@@H]5CC[C@]43C)[C@@H]12.C[N+](C)(C)CCO
Kd [5]: 47 µM | CC50 at 48 h [15]: > 100 µM | Kd [6]: 37 µM | Ratio CC50/IC50 [7]: >166.7 | IC50 [9, 27]: 0.6 µM

C=C(C)[C@@H]1CC[C@]2(C(=O)O)CC[C@]3(C)[C@H](CC[C@@H]4[C@@]5(C)CC[C@@H](OS(=O)(=O)O)C(C)(C)[C@@H]5CC[C@]43C)[C@@H]12
Ratio CC50/IC50 [21]: 5 | IC50 [22]: 45.7 µM | CC50 at 72 h [23]: 228 µM

C=C(C)[C@@H]1CC[C@]2(C(=O)N[C@H](C)C(=O)[O-])CC[C@]3(C)[C@H](CC[C@@H]4[C@@]5(C)CC[C@H](O)C(C)(C)[C@@H]5CC[C@]43C)[C@@H]12.CCCCCCCCCCCC[N+](C)(C)Cc1ccccc1
Kd [5]: 19 µM | CC50 at 48 h [15]: 10.5 µM | Kd [6]: 19 µM | Ratio CC50/IC50 [7]: 11.6 | IC50 [9, 27]: 0.9 µM

C=C(C)[C@@H]1CC[C@]2(C(=O)[O-])CC[C@]3(C)[C@H](CC[C@@H]4[C@@]5(C)CC[C@H](O)C(C)(C)[C@@H]5CC[C@]43C)[C@@H]12.CCCCCCCCCCCC[N+](C)(C)Cc1ccccc1
Kd [5]: 1.6 µM | CC50 at 48 h [15]: 12 µM | Kd [6]: 1.9 µM | Ratio CC50/IC50 [7]: 1.7 | IC50 [9, 27]: 7.2 µM

C=C(C)[C@@H]1CC[C@]2(C(=O)O)CC[C@]3(C)[C@H](CC[C@@H]4[C@@]5(C)CCC(=O)C(C)(C)[C@@H]5CC[C@]43C)[C@@H]12 [BETUNOLIC ACID]
IC50 [24]: 5.7 µM | CC50 at 48 h [25]: 35.6 µM | Ratio CC50/IC50 [26]: 6.2
